ChEMBL document CHEMBL3351428, “Uralsaponins M-Y, antiviral triterpenoid saponins from the roots of Glycyrrhiza uralensis” (J Nat Prod, 2014)

What was measured:
[1] = test system: Human immunodeficiency virus 1; assay: Antiviral activity against VSV-G protein pseudotyped HIV1 infected in 293T cells assessed as inhibition of viral replication after 48 hrs by luciferase reporter assay; format: functional, organism-based; settings: Human immunodeficiency virus 1, HEK-293T
In short: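 Pseudovirus was made by cotransfecting 293T cells with pNL-Luc-E and pHIT/G and harvesting filtered supernatant after 48 h. Capsid level was quantified by p24 ELISA. SupT1 cells were infected at MOI 1 with or without compound (efavirenz as positive control) at […] for 48 h. Luciferase read-out gave inhibition rate. Compounds above 50% at 100 μM were taken to IC50.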

[2] = Antiviral activity against Influenza A virus A/WSN/33 (H1N1) infected in MDCK cells assessed as inhibition of virus-induced cell death after 36 hrs by CellTiter-Glo luminescent cell viability assay; format: functional, cell-based, Influenza A virus (A/WSN/1933(H1N1))
In short: (§1)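 MDCK cells in DMEM/10% FBS with penicillin-streptomycin, seeded 1 × 10^5/well 24 h before infection (37 °C, 5% CO2). Virus was grown in MDCK with 2 μg/mL TPCK-trypsin. Compound premixed with virus 15 min at room temperature, then added after medium removal. Read at 36 h postinfection by microscopy, confirmed by CellTiter-Glo. Inhibition % computed from luminescence relative to DMSO with/without virus. IC50 measured for significant inhibitors.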

[3] = Antiviral activity against Influenza A virus A/WSN/33 (H1N1) infected in MDCK cells assessed as inhibition of virus-induced cell death at 100 uM after 36 hrs by CellTiter-Glo luminescent cell viability assay; format: functional, Influenza A virus (A/WSN/1933(H1N1)); in short: as §1
[4] = test system: Human immunodeficiency virus 1; assay: Antiviral activity against VSV-G protein pseudotyped HIV1 infected in 293T cells assessed as inhibition of viral replication at 100 uM after 48 hrs by luciferase reporter assay; format: functional; settings: Human immunodeficiency virus 1, HEK-293T
MDCK = assay: Cytotoxicity against MDCK cells assessed as reduction in cell viability at 100 uM after 36 hrs by CellTiter-Glo luminescent assay; format: cell-based, Canis lupus familiaris; settings: dog
In short: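 Uninfected MDCK cells, grown in DMEM with 10% FBS, 100 U/mL penicillin and 100 μg/mL streptomycin, were incubated with compound for 36 h. Cytopathic effect was scored by microscopy and confirmed by CellTiter-Glo luminescent viability read-out.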

SMILES	IC50 [1] [µM]	IC50 [2] [µM]	inhibition at 100 µM [3] [%]	inhibition at 100 µM [4] [%]	Activity (MDCK)
CC1(C)[C@@H](O)CC[C@]2(C)[C@H]3C(=O)C=C4[C@@H]5C[C@@](C)(C(=O)O)CC[C@]5(C)CC[C@@]4(C)[C@]3(C)CC[C@@H]12 [ENOXOLONE]	28.8	–	–	–	–
CCOC(=O)C1=C[C@@H](OC(CC)CC)[C@H](NC(C)=O)[C@@H](N)C1 [OSELTAMIVIR PHOSPHATE]	–	45.6	78	–	–
CC1(C)[C@@H](O[C@@H]2O[C@H](C(=O)O)[C@@H](O)[C@H](O)[C@H]2O[C@@H]2O[C@H](C(=O)O)[C@@H](O)[C@H](O)[C@H]2O)CC[C@]2(C)[C@H]3CC=C4[C@@H]5C[C@@](C)(C(=O)O)CC[C@]5(C)CC[C@@]4(C)[C@]3(C)CC[C@@H]12	83.2	–	–	> 50	–
C[C@@H]1O[C@@H](O[C@H]2[C@H](O[C@H]3[C@H](O[C@H]4CC[C@]5(C)[C@H]6C(=O)C=C7[C@@H]8C[C@@](C)(C(=O)O)[C@H](O)C[C@]8(C)CC[C@@]7(C)[C@]6(C)CC[C@H]5C4(C)C)O[C@H](C(=O)O)[C@@H](O)[C@@H]3O)O[C@H](CO)[C@@H](O)[C@@H]2O)[C@H](O)[C@H](O)[C@H]1O	–	42.7	47.5	–	Non-toxic
CC1(C)[C@@H](O[C@@H]2O[C@H](C(=O)O)[C@@H](O)[C@H](O)[C@H]2O[C@@H]2O[C@H](C(=O)O)[C@@H](O)[C@H](O)[C@H]2O)CC[C@]2(C)[C@H]3C(=O)C=C4[C@@H]5C[C@]6(C)C[C@@H](OC6=O)[C@]5(C)CC[C@@]4(C)[C@]3(C)CC[C@@H]12	87.1	–	–	> 50	–
CC(=O)O[C@@H]1C[C@](C)(C=O)C[C@H]2C3=CC(=O)[C@@H]4[C@@]5(C)CC[C@H](O)C(C)(C)[C@@H]5CC[C@@]4(C)[C@]3(C)CC[C@@]12C	69.2	–	–	> 50	–
CC1(C)[C@@H](O[C@@H]2O[C@H](CO)[C@@H](O)[C@H](O)[C@H]2O)CC[C@]2(C)[C@H]3C(=O)C=C4[C@@H]5C[C@@](C)(C(=O)O)CC[C@]5(C)CC[C@@]4(C)[C@]3(C)CC[C@@H]12	41.7	–	–	> 50	–
CC1(C)[C@@H](O[C@H]2O[C@H](C(=O)O)[C@@H](O)[C@H](O)[C@H]2O[C@@H]2OC[C@H](O)[C@H](O)[C@H]2O)CC[C@]2(C)[C@H]3C(=O)C=C4[C@@H]5C[C@@](C)(C(=O)O)CC[C@]5(C)CC[C@@]4(C)[C@]3(C)CC[C@@H]12	85.1	–	–	> 50	–
C[C@@H]1O[C@@H](O[C@@H]2CC(C)(C)C[C@H]3C4=CC(=O)[C@@H]5[C@@]6(C)CC[C@H](O[C@@H]7O[C@H](C(=O)O)[C@@H](O)[C@H](O)[C@H]7O[C@@H]7O[C@H](C(=O)O)[C@@H](O)[C@H](O)[C@H]7O)C(C)(C)[C@@H]6CC[C@@]5(C)[C@]4(C)CC[C@@]23C)[C@H](O)[C@H](O)[C@H]1O	–	39.6	47.5	–	Non-toxic
CC(=O)O[C@@H]1C[C@](C)(C(=O)O)C[C@H]2C3=CC(=O)[C@@H]4[C@@]5(C)CC[C@H](O[C@H]6O[C@H](C(=O)O)[C@@H](O)[C@H](O)[C@H]6O[C@@H]6O[C@H](C(=O)O)[C@@H](O)[C@H](O)[C@H]6O)C(C)(C)[C@@H]5CC[C@@]4(C)[C@]3(C)CC[C@@]12C	29.5	49.1	47.5	–	Non-toxic
